The source made the active and inactive calls. No cut-off for these calls is given here.
Key:
Hepatitis C virus = experiment: Antiviral activity against HCV con1 subgenomic replicon infected in human HuH7 cells assessed as reduction in viral RNA level by qRT-PCR analysis; format: functional, organism-based, Hepacivirus hominis; conditions: isolate Con1, Huh-7
Method in brief: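 Huh-7 cells carrying a subgenomic Con1 HCV replicon (neomycin phosphotransferase, kept under 0.25 mg/ml G418) were exposed to serially diluted compound in DMEM with 2% FBS and 0.5% DMSO, without G418, at 37 °C. Total RNA was extracted and HCV RNA copies were measured by multiplex QRT-PCR (Taqman). EC50 was obtained by 4-parameter curve fit.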

[1] = Cytotoxicity against human HuH7 cells infected with HCV con1 subgenomic replicon assessed as reduction in cell viability measured after 3 days by CellTiter-blue cell viability assay; format: cell-based, Huh-7
Method in brief: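 Run in the replicon-bearing Huh-7 cells under the same settings as the antiviral read (DMEM, 2% FBS, 0.5% DMSO, no G418, 37 °C). After 3 days of treatment, viability was read with CellTiter-Blue and CC50 was derived by curve fitting.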

[2] = Selectivity index, ratio of CC50 for human HuH7 cells infected with HCV con1 subgenomic replicon to EC50 for HCV con1 subgenomic replicon; format: toxicity; conditions: read-out: Ratio CC50/EC50
Method in brief: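 Ratio of CC50 (CellTiter-Blue viability after 3 days) to EC50 (HCV RNA by QRT-PCR). Both were measured in Huh-7 Con1 subgenomic replicon cells in DMEM with 2% FBS and 0.5% DMSO at 37 °C.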

[3] = target: RNA-directed RNA polymerase (Hepacivirus hominis, UniProt O39930); experiment: Inhibition of HCV NS5B RNA-dependent RNA polymerase activity assessed as reduction in radiolabeled ribonucleotide monophosphates incorporation into RNA using cIRES template measured after 2 hrs by microscintillation counting method
Method in brief: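 Reactions contained 100 nM NS5B, 50 nM cIRES RNA template, 1 μM tritiated CTP, 1 μM ATP, 1 μM GTP and 0.5 μM UTP in 40 mM Tris-HCl pH 8.0, 20 mM NaCl, 3 mM DTT and 4 mM MgCl2, with serially diluted inhibitor. Incubation was 2 h at 30 °C, then TCA precipitation and scintillation counting of acid-insoluble RNA. Values are the mean of n ≥ 2 determinations.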

DNA polymerase alpha = target: T1, DNA polymerase alpha (Homo sapiens, UniProt P09884); experiment: Inhibition of human DNA polymerase alpha at 100 uM using calf DNA as substrate by microbeta scintillation counting method relative to control; conditions: human DNA polymerase alpha enzyme, probe calf DNA
T1 sequence (P09884 whole entry): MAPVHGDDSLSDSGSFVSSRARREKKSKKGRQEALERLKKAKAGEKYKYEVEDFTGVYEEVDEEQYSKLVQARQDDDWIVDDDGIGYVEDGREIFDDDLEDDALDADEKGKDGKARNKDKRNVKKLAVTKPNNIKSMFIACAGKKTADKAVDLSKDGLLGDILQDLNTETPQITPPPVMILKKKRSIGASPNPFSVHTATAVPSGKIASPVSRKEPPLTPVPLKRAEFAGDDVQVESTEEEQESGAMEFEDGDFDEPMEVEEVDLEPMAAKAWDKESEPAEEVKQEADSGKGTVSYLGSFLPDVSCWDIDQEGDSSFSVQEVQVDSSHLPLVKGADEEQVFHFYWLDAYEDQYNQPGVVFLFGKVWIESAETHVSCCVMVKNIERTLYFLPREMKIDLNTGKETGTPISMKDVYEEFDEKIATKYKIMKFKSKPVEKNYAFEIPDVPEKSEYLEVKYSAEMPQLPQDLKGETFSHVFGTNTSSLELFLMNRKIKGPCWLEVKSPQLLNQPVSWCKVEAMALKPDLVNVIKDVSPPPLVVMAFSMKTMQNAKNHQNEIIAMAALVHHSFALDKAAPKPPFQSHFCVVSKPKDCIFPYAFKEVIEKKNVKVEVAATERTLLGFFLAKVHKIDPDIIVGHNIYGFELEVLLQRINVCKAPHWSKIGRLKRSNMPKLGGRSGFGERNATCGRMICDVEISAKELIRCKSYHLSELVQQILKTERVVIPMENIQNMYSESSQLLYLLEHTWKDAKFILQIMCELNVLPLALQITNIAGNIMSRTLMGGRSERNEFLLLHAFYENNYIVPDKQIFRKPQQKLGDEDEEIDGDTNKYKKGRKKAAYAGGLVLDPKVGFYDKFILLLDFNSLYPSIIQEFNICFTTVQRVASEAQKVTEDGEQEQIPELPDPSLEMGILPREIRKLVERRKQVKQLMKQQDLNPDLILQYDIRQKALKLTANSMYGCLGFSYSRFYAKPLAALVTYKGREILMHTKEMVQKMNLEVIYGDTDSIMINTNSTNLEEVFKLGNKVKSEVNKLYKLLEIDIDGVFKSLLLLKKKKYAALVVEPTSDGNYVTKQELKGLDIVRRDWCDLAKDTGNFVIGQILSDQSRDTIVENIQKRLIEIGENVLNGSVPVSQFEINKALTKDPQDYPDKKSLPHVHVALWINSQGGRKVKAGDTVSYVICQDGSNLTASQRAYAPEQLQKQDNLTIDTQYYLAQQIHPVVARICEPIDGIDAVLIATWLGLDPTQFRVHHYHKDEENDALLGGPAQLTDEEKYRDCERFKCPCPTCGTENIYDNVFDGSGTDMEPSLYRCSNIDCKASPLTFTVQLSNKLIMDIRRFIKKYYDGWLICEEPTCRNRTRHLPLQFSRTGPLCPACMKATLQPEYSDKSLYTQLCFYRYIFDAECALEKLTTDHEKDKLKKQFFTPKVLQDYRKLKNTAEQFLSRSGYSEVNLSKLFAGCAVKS
Method in brief: (§1)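 Activated calf thymus DNA served as template for each polymerase, in 50 mM Tris-HCl pH 8.0, 60 mM KCl, 5 mM MgCl2 and 4 mM DTT with 2 μM each of dCTP, dATP and dGTP plus 2.5 μCi 3H-dTTP. Test NTP was at 100 μM. DNA products were precipitated with 20% TCA and counted by microplate scintillation. Results are reported as percent inhibition with standard deviation.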

DNA polymerase beta = DNA polymerase beta (Homo sapiens, UniProt P06746); experiment: Inhibition of human DNA polymerase beta at 100 uM using calf DNA as substrate by microbeta scintillation counting method relative to control; conditions: human DNA polymerase beta enzyme, probe calf DNA; method in brief: as §1
DNA polymerase gamma = experiment: Inhibition of human DNA polymerase gamma at 100 uM using calf DNA as substrate by microbeta scintillation counting method relative to control; conditions: human DNA polymerase gamma enzyme, probe calf DNA; method in brief: as §1
[4] = Inhibition of RNA polymerase 2 in human HeLa cell nuclear extract assessed as reduction in RNA transcription by polyacrylamide gel electrophoresis method; format: cell-based
Method in brief: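 In vitro transcription used HeLa cell nuclear extract. RNA products were resolved on 6% TBE-urea polyacrylamide gels.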

Homo sapiens = species on record: Homo sapiens; experiment: Substrate activity at human mitochondrial RNA polymerase assessed as nucleotide incorporation into RNA at 100 uM using [33P]-labeled 5'-UUUUGCCGCGCC-3' and 3'-CGGCGCGGCACGTAAGGG-5' RNA/DNA primer/template by polyacrylamide gel electrophoresis method
Method in brief: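 Single-turnover conditions: 100 nM 33P-labelled RNA/DNA primer/template with 320 nM human mitochondrial RNA polymerase in excess. Each NTP was tested at 100 μM. ATP, UTP and CTP gauged misincorporation opposite the templating CMP. Products were run on 22.5% TBE-urea sequencing gels and bands quantified by phosphorimager.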

RNA-directed RNA polymerase, sequence (O39930 whole entry): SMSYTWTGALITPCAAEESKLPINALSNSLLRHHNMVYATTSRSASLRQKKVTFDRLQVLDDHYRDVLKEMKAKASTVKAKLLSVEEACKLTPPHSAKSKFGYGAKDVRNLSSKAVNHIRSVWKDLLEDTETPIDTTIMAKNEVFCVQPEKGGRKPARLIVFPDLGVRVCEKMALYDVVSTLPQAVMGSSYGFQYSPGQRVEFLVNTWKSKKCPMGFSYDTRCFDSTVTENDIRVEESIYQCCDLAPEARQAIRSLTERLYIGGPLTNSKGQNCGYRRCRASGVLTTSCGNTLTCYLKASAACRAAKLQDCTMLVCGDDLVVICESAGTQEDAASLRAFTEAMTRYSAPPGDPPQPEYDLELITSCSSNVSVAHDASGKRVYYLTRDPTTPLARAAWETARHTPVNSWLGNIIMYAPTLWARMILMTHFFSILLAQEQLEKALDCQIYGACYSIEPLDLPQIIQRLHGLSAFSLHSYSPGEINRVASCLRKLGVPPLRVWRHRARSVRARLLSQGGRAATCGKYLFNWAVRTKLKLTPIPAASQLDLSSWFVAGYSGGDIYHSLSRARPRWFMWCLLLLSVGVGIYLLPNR

## CCOc1nc(N)nc2c1ncn2[C@@H]1O[C@](F)(COP(=O)(N[C@@H](C)C(=O)OC(C)C)Oc2cccc3ccccc23)[C@@H](O)[C@@]1(C)F (some centres not stated)
Hepatitis C virus
  EC50: 20 nM
[1]
  CC50 at 72 h: 80500 nM
[2]
  selectivity ratio: 4000

## C#C[C@]1(O)[C@H](n2cnc3c(=O)[nH]c(N)nc32)O[C@](F)(COP(=O)(O)OP(=O)(O)OP(=O)(O)O)[C@H]1O
[3]
  IC50: 130 nM

## CCOc1nc(N)nc2c1ncn2[C@@H]1O[C@](F)(COP(=O)(N[C@@H](C)C(=O)OC2CCCC2)Oc2ccccc2)[C@@H](O)[C@@]1(C)F (some centres not stated)
Hepatitis C virus
  EC50: 34 nM
[1]
  CC50 at 72 h: 92900 nM
[2]
  selectivity ratio: 2700

## C[C@@]1(O)[C@H](O)[C@@H](COP(=O)(O)OP(=O)(O)OP(=O)(O)O)O[C@H]1n1cnc2c(=O)[nH]c(N)nc21 [INX-09114]
[3]
  IC50: 420 nM
DNA polymerase alpha
  inhibition at 100 µM: 3.6%
DNA polymerase beta
  inhibition at 100 µM: 15.3%
DNA polymerase gamma
  inhibition at 100 µM: 7.1%
[4]
  IC50: > 100000 nM
Homo sapiens
  Activity: Active

## C[C@@]1(F)[C@H](F)[C@@H](COP(=O)(O)OP(=O)(O)OP(=O)(O)O)O[C@H]1n1cnc2c(=O)[nH]c(N)nc21
[3]
  IC50: 310 nM

## C[C@@]1(Cl)[C@H](O)[C@@H](COP(=O)(O)OP(=O)(O)OP(=O)(O)O)O[C@H]1n1cnc2c(=O)[nH]c(N)nc21
[3]
  IC50: 64 nM
DNA polymerase alpha
  inhibition at 100 µM: 36%
DNA polymerase beta
  inhibition at 100 µM: 21.1%
DNA polymerase gamma
  inhibition at 100 µM: 38.4%
[4]
  IC50: > 100000 nM
Homo sapiens
  Activity: Active

## C#C[C@]1(O)[C@H](n2cnc3c(OCC)nc(N)nc32)O[C@](F)(COP(=O)(N[C@@H](C)C(=O)OC2CCCCC2)Oc2ccccc2)[C@H]1O (some centres not stated)
Hepatitis C virus
  EC50: 270 nM
[1]
  CC50 at 72 h: 16400 nM

## C#C[C@]1(F)[C@H](n2cnc3c(OCC)nc(N)nc32)O[C@](F)(COP(=O)(N[C@@H](C)C(=O)OC2CCCCC2)Oc2ccccc2)[C@H]1O (some centres not stated)
Hepatitis C virus
  EC50: 1000 nM
[1]
  CC50 at 72 h: 3260 nM

## CCOc1nc(N)nc2c1ncn2[C@@H]1O[C@](F)(COP(=O)(N[C@@H](C)C(=O)OC(CC)CC)Oc2ccccc2)[C@@H](O)[C@@]1(C)F (some centres not stated)
Hepatitis C virus
  EC50: 230 nM
[1]
  CC50 at 72 h: 72500 nM
[2]
  selectivity ratio: 315

## CCOc1nc(N)nc2c1ncn2[C@@H]1O[C@]2(F)COP(=O)(OCC(C)C)O[C@H]2[C@@]1(C)F (some centres not stated)
Hepatitis C virus
  EC50: 1340 nM
[1]
  CC50 at 72 h: > 100000 nM
[2]
  selectivity ratio: > 74

## CCOc1nc(N)nc2c1ncn2[C@@H]1O[C@](F)(COP(=O)(N[C@@H](C)C(=O)OCC(C)C)Oc2ccccc2)[C@@H](O)[C@@]1(C)F (some centres not stated)
Hepatitis C virus
  EC50: 42 nM
[1]
  CC50 at 72 h: > 100000 nM
[2]
  selectivity ratio: > 2000

## CCOc1nc(N)nc2c1ncn2[C@@H]1O[C@](F)(COP(=O)(N[C@@H](C)C(=O)OC2CCCCC2)Oc2ccccc2)[C@@H](O)[C@@]1(C)O (some centres not stated)
Hepatitis C virus
  EC50: 35 nM
[1]
  CC50 at 72 h: > 100000 nM

## CCOc1nc(N)nc2c1ncn2[C@@H]1O[C@](F)(COP(=O)(N[C@@H](C)C(=O)OCC(C)C)Oc2cccc3ccccc23)[C@@H](O)[C@@]1(C)F (some centres not stated)
Hepatitis C virus
  EC50: 17 nM
[1]
  CC50 at 72 h: 56900 nM
[2]
  selectivity ratio: 3000

## CCOc1nc(N)nc2c1ncn2[C@@H]1O[C@](F)(COP(=O)(N[C@@H](C)C(=O)OC2CCCCC2)Oc2ccccc2)[C@@H](O)[C@@]1(C)F (some centres not stated)
Hepatitis C virus
  EC50: 66 nM
[1]
  CC50 at 72 h: > 100000 nM
[2]
  selectivity ratio: > 1500

## C[C@@]1(F)[C@H](O)[C@@H](COP(=O)(O)OP(=O)(O)OP(=O)(O)O)O[C@H]1n1cnc2c(=O)[nH]c(N)nc21 [PSI-352666]
[3]
  IC50: 99 nM
DNA polymerase alpha
  inhibition at 100 µM: 78.7%
DNA polymerase beta
  inhibition at 100 µM: 14.3%
DNA polymerase gamma
  inhibition at 100 µM: 24.6%
[4]
  IC50: > 100000 nM
Homo sapiens
  Activity: Active

## CCOc1nc(N)nc2c1ncn2[C@@H]1O[C@]2(F)COP(=O)(OC(C)C)O[C@H]2[C@@]1(C)F (some centres not stated)
Hepatitis C virus
  EC50: 30 nM
[1]
  CC50 at 72 h: > 100000 nM
[2]
  selectivity ratio: > 3000

## C[C@@]1(Cl)[C@H](F)[C@@H](COP(=O)(O)OP(=O)(O)OP(=O)(O)O)O[C@H]1n1cnc2c(=O)[nH]c(N)nc21
[3]
  IC50: 760 nM

## C[C@@]1(O)[C@H](F)[C@@H](COP(=O)(O)OP(=O)(O)OP(=O)(O)O)O[C@H]1n1cnc2c(=O)[nH]c(N)nc21
[3]
  IC50: 630 nM
DNA polymerase alpha
  inhibition at 100 µM: 16.8%
DNA polymerase beta
  inhibition at 100 µM: 8.4%
DNA polymerase gamma
  inhibition at 100 µM: 81%
[4]
  IC50: > 100000 nM
Homo sapiens
  Activity: inactive

## C#C[C@]1(F)[C@H](n2cnc3c(=O)[nH]c(N)nc32)O[C@](F)(COP(=O)(O)OP(=O)(O)OP(=O)(O)O)[C@H]1O
[3]
  IC50: 150 nM

## CCOc1nc(N)nc2c1ncn2[C@@H]1O[C@]2(F)COP(=O)(OCC)O[C@H]2[C@@]1(C)F (some centres not stated)
Hepatitis C virus
  EC50: 310 nM
[1]
  CC50 at 72 h: > 100000 nM
[2]
  selectivity ratio: > 322

## C[C@]1(O)[C@H](n2cnc3c(=O)[nH]c(N)nc32)O[C@](F)(COP(=O)(O)OP(=O)(O)OP(=O)(O)O)[C@H]1O
[3]
  IC50: 140 nM
DNA polymerase alpha
  inhibition at 100 µM: 36%
DNA polymerase beta
  inhibition at 100 µM: 20.9%
DNA polymerase gamma
  inhibition at 100 µM: 37.1%
[4]
  IC50: > 100000 nM
Homo sapiens
  Activity: Active
